Measured values reported in ChEMBL document CHEMBL2046427, “Nonhematotoxic naphthalene diimide modified by polyamine: synthesis and biological evaluation” (J Med Chem, 2012).
Calls of active or inactive are those of the source. The rule behind the calls is not given here.

Experiments:
H22 [1] = experiment: Antimetastatic activity against mouse H22 cells xenografted in Kunming mouse assessed as decrease in lung metastasis focuses number at 5 mg/kg, iv administered on day 11 post-tumor injection for 7 days measured on day 18 by hematoxylin and eosin staining relative to vehicle treated control; format: functional, organism-based; design: dose 5 mg/kg
Mus musculus [2] = experiment: Toxicity in mouse H22 cells bearing Kunming mouse assessed pathological changes in spleen at 5 mg/kg, iv administered for 7 days measured on day 8 by hematoxylin and eosin staining relative to vehicle treated control; format: organism-based; design: dose 5 mg/kg, route intravenous; details: in vivo, 168 h
Summary of the method: (§1)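 Tumour-bearing mice dosed iv for 7 consecutive days, killed on day 8; heart, liver, kidney, brain, lung and spleen removed, fixed in 10% formaldehyde 24 h, paraffin-embedded, sectioned and H&E stained for histopathological change versus saline controls.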

Mus musculus [3] = experiment: Toxicity in mouse H22 cells bearing Kunming mouse assessed pathological changes in heart at 5 mg/kg, iv administered for 7 days measured on day 8 by hematoxylin and eosin staining relative to vehicle treated control; format: organism-based; design: dose 5 mg/kg, route intravenous; details: in vivo, 168 h; summary of the method: as §1
Mus musculus [4] = experiment: Toxicity in mouse H22 cells bearing Kunming mouse assessed as decrease in platelet number at 5 mg/kg, iv administered for 7 days measured on day 8 relative to vehicle treated control; format: organism-based; design: dose 5 mg/kg, route intravenous; details: in vivo, 168 h
Summary of the method: (§2)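 Tumour-bearing mice (10 per group) dosed iv for 7 consecutive days; killed on day 8. Blood and bone marrow collected; platelet, RBC, WBC and bone marrow cell counts determined with a Coulter counter. Mean SD versus saline control; Student's t test or ANOVA with q test.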

H22 [5] = experiment: Antitumor activity against mouse H22 cells xenografted in Kunming mouse assessed as decrease in cell survival at 5 mg/kg, iv administered on day 8 post-tumor injection for 7 days measured on day 16 relative to vehicle treated control; format: functional, organism-based; design: dose 5 mg/kg
HepG2 [6] = experiment: Cytotoxicity against human HepG2 cells assessed as mitochondrial permeability augmentation after 48 hrs by fluorescence-based high-content screening assay; format: functional, cell-based
Summary of the method: (§3)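 HepG2 seeded 5 × 10³/well; after 12 h treated at 1, 5, 10, 15 and 30 μM for 48 h. Multiparameter cytotoxicity kit staining imaged by high-content screening: Hoechst 33342 for nuclear morphology, permeability dye (green nuclei) for membrane integrity, mitochondrial potential dye, and a weak-base dye for lysosomal mass/pH.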

HepG2 [7] = experiment: Cytotoxicity against human HepG2 cells assessed as decrease in mitochondrial membrane potential after 48 hrs by fluorescence-based high-content screening assay; format: functional, cell-based; summary of the method: as §3
Mus musculus [8] = experiment: Toxicity in mouse H22 cells bearing Kunming mouse assessed pathological changes in kidney at 5 mg/kg, iv administered for 7 days measured on day 8 by hematoxylin and eosin staining relative to vehicle treated control; format: organism-based; design: dose 5 mg/kg, route intravenous; details: in vivo, 168 h; summary of the method: as §1
Mus musculus [9] = experiment: Toxicity in mouse H22 cells bearing Kunming mouse assessed as weight loss at 5 mg/kg, iv administered for 7 days measured on day 8 relative to vehicle treated control; format: organism-based; design: dose 5 mg/kg, route intravenous; details: in vivo, 168 h
Summary of the method: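 Body weight monitored in tumour-bearing mice during 7 consecutive days of iv dosing (10 per group), as a sign of dose-limiting toxicity versus saline-treated controls; mice killed on day 8.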

Mus musculus [10] = experiment: Toxicity in mouse H22 cells bearing Kunming mouse assessed pathological changes in lung at 5 mg/kg, iv administered for 7 days measured on day 8 by hematoxylin and eosin staining relative to vehicle treated control; format: organism-based; design: dose 5 mg/kg, route intravenous; details: in vivo, 168 h; summary of the method: as §1
H22 [11] = experiment: Antitumor activity against mouse H22 cells xenografted in Kunming mouse assessed as tumor growth inhibition at 5 mg/kg, iv administered on day 8 post-tumor injection for 7 days measured on day 16 relative to vehicle treated control; format: functional; details: read-out: GI
Summary of the method: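 Male Kunming mice, 5 weeks, 18−22 g, injected sc with 2 × 10⁶ H22 cells. From day 8, randomized groups got caudal vein injection (0.2 or 5 mg/kg, or physiologic saline) for 7 consecutive days. On day 16 tumours excised and weighed; inhibitory rate (%) = [(A − B)/A] × 100 using mean tumour weights of control (A) and treated (B). Tumours formalin-fixed, H&E-stained.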

Mus musculus [12] = experiment: Toxicity in mouse H22 cells bearing Kunming mouse assessed pathological changes in liver at 5 mg/kg, iv administered for 7 days measured on day 8 by hematoxylin and eosin staining relative to vehicle treated control; format: organism-based; design: dose 5 mg/kg, route intravenous; details: in vivo, 168 h; summary of the method: as §1
MDA-MB-231 = experiment: Cytotoxicity against human MDA-MB-231 cells after 48 hrs by MTT assay; format: functional, cell-based; details: MDA-MB-231, 48 h
Summary of the method: (§4)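 MTT conversion assay at 37 °C, 5% CO₂. […] Inhibition relative to untreated cells as 100%; IC50 by linear regression, mean of three independent experiments.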

Mus musculus [13] = experiment: Hematotoxicity in mouse H22 cells bearing Kunming mouse assessed as decrease in bone marrow cell numbers at 5 mg/kg, iv administered for 7 days measured on day 8 relative to vehicle treated control; format: organism-based; design: dose 5 mg/kg, route intravenous; details: in vivo, 168 h; summary of the method: as §2
Mus musculus [14] = experiment: Toxicity in mouse H22 cells bearing Kunming mouse assessed as change in spleen index number at 5 mg/kg, iv administered for 7 days measured on day 8 relative to vehicle treated control; format: organism-based; design: dose 5 mg/kg, route intravenous; details: in vivo, 168 h
Summary of the method: (§5)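 Tumour-bearing mice (10 per group) dosed iv for 7 consecutive days, killed on day 8; spleen and thymus removed and weighed. Organ index (%) = (organ weight/body weight) × 100, compared with saline-treated controls.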

Mus musculus [15] = experiment: Toxicity in mouse H22 cells bearing Kunming mouse assessed pathological changes in brain at 5 mg/kg, iv administered for 7 days measured on day 8 by hematoxylin and eosin staining relative to vehicle treated control; format: organism-based; design: dose 5 mg/kg, route intravenous; details: in vivo, 168 h; summary of the method: as §1
HCT-116 = experiment: Cytotoxicity against human HCT116 cells after 48 hrs by MTT assay; format: functional, cell-based; details: HCT-116, 48 h; summary of the method: as §4
HepG2 [16] = experiment: Cytotoxicity against human HepG2 cells assessed as cell nuclear shrinkage after 48 hrs by Hoechst 33342-based fluorescence-based high-content screening assay; format: functional; summary of the method: as §3
H22 [17] = experiment: Antimetastatic activity against mouse H22 cells xenografted in Kunming mouse assessed as tumor weight at 5 mg/kg, iv administered on day 11 post-tumor injection for 7 days measured on day 18 (reference value: 0.34 +/- 0.15 g); format: functional
HepG2 [18] = experiment: Cytotoxicity against human HepG2 cells after 48 hrs by MTT assay; format: functional, cell-based; details: HepG2, 48 h; summary of the method: as §4
H22 [19] = experiment: Antimetastatic activity against mouse H22 cells xenografted in Kunming mouse assessed as decrease in lung metastases nodus number at 5 mg/kg, iv administered on day 11 post-tumor injection for 7 days measured on day 18 by hematoxylin and eosin staining relative to vehicle treated control; format: functional, organism-based; design: dose 5 mg/kg
HepG2 [20] = experiment: Cytotoxicity against human HepG2 cells assessed as acruement in lysosomal mass/pH after 48 hrs by fluorescence-based high-content screening assay; format: functional, cell-based; summary of the method: as §3
Mus musculus [21] = experiment: Toxicity in mouse H22 cells bearing Kunming mouse assessed as decrease in red blood cells number at 5 mg/kg, iv administered for 7 days measured on day 8 relative to vehicle treated control; format: organism-based; design: dose 5 mg/kg, route intravenous; details: in vivo, 168 h; summary of the method: as §2
Mus musculus [22] = experiment: Toxicity in mouse H22 cells bearing Kunming mouse assessed as decrease in white blood cells number at 5 mg/kg, iv administered for 7 days measured on day 8 relative to vehicle treated control; format: organism-based; design: dose 5 mg/kg, route intravenous; details: in vivo, 168 h; summary of the method: as §2
H22 [23] = experiment: Antitumor activity against mouse H22 cells xenografted in Kunming mouse assessed as median survival time at 5 […], iv administered 24 hrs post-tumor injection for 7 days relative to vehicle treated control; format: functional
Summary of the method: (§6)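 Kunming mice bearing H22 cells; iv (caudal vein) dosing or physiologic saline control started 24 h after inoculation and given for 7 consecutive days. Median survival time recorded per group; activity judged as increase in lifespan versus saline control.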

Mus musculus [24] = experiment: Toxicity in mouse H22 cells bearing Kunming mouse assessed as change in thymus index number at 5 mg/kg, iv administered for 7 days measured on day 8 relative to vehicle treated control; format: organism-based; design: dose 5 mg/kg, route intravenous; details: in vivo, 168 h; summary of the method: as §5
K562 = experiment: Cytotoxicity against human K562 cells after 48 hrs by MTT assay; format: functional, cell-based; details: K562, 48 h; summary of the method: as §4
H22 [25] = experiment: Antitumor activity against mouse H22 cells xenografted in Kunming mouse assessed as median survival time at 5 […], iv administered 24 hrs post-tumor injection for 7 days (reference value: 12.7 +/- 2.5 days); format: functional; summary of the method: as §6

CN(C)CCN1C(=O)c2cccc3cc(N)cc(c23)C1=O [AMONAFIDE]
Activity (H22 [1]): Active
Activity (Mus musculus [2]): Non-toxic
Activity (Mus musculus [3]): Non-toxic
Activity (Mus musculus [4]): Toxic
Activity (H22 [5]): Active
Activity (HepG2 [6]): Dose-dependent effect
Activity (HepG2 [7]): Dose-dependent effect
Activity (Mus musculus [8]): Non-toxic
Activity (Mus musculus [9]): Toxic
Activity (Mus musculus [10]): Non-toxic
inhibition in vivo at 5 mg/kg (H22 [11]): 44.7%
Activity (Mus musculus [12]): Non-toxic
IC50 (MDA-MB-231): 42 µM
Activity (Mus musculus [13]): Toxic
Activity (Mus musculus [14]): Toxic
Activity (Mus musculus [15]): Non-toxic
IC50 (HCT-116): 32 µM
Activity (HepG2 [16]): Dose-dependent effect
Activity (H22 [17]): 0.29 g
IC50 (HepG2 [18]): 36 µM
Activity (H22 [19]): Active
Activity (HepG2 [20]): Dose-dependent effect
Activity (Mus musculus [21]): Toxic
Activity (Mus musculus [22]): Toxic
Ratio (H22 [23]): 1.5
Activity (Mus musculus [24]): Toxic
IC50 (K562): 31.7 µM
MST (H22 [25]): 18.9 days
